This note sets out measurements from publication PMC4474499 (Science Advances, 2015).

Usually Kd stands for the constant that tells how readily two partners part at equilibrium. By EC50 is commonly meant the concentration giving half of the maximal effect.

For data set [1], the system named is HEK-Blue hTLR2 cells. In words: QUANTI-Blue SEAP assay with anti-hTLR antibodies. Format: cell-based, human. Particulars: 60 nM, 24 hours. In short, it runs like this: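 HEK-Blue hTLR2 cells, 4 × 10^4/well, grown 24 h. Then 24 h in Opti-MEM/0.5% FBS containing 60 nM test compound, 0.66 nM Pam3CSK4 or 0.77 nM Pam2CSK4. Anti-hTLR1 IgG, anti-hTLR2 IgA or anti-hTLR6 IgA added at 0–10 μg/ml. Supernatant incubated with QUANTI-Blue 1 h at 37°C; A655 read.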

For another data set, the system named is NF-κB. Put plainly: U937 NF-κB–GFP reporter assay. Format: cell-based, human. The conditions noted are these: U937 cells. (In general: Reporter assays use an easily measured gene product as a stand-in for the process of interest.)
Another data set deals with T1, TLR1 (Homo sapiens, UniProt Q15399).
T1 sequence (Q15399 25-580 limits assumed): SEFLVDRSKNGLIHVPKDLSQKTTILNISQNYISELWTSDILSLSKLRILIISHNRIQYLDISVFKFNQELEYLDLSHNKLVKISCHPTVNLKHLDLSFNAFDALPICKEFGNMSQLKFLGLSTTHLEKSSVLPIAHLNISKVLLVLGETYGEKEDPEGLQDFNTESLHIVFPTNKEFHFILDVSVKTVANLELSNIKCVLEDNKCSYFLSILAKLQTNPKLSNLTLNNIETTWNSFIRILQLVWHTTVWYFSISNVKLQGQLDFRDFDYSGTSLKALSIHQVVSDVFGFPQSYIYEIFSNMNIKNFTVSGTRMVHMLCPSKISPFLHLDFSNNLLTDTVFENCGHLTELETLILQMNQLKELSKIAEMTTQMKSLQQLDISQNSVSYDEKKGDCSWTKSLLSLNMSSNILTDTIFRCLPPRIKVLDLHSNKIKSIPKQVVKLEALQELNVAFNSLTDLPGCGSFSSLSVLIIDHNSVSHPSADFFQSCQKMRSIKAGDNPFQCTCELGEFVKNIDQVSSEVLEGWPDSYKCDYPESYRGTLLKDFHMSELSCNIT
In words: Microscale thermophoresis. The format is binding. In short, it runs like this: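 Human TLR1 expressed in baculovirus-infected High Five insect cells and purified on protein A Sepharose. Labelled with NT-647 and held at 10 nM. Test compound varied 0.31 nM–10 μM. Buffer: 50 mM Tris-HCl pH 7.6, 150 mM NaCl, 10 mM MgCl2, 0.05% Tween 20, in glass capillaries. Apparent Kd fitted from thermophoresis.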

In a further data set the target is human TLR5 (Homo sapiens, UniProt O60602). In words: SEAP reporter gene detection assay in HEK-Blue TLR5 cells. The format is cell-based. The conditions noted are these: 0 to 20 μM, 24 hours. In short, it runs like this: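 HEK 293 cells stably carrying the human TLR and a SEAP reporter, 4 × 10^4/well, grown 24 h. Then 24 h in Opti-MEM/0.5% FBS with test compound. Positive controls: poly(I:C) 0–10.9 μg/ml (TLR3), LPS 0–36.5 ng/ml (TLR4), FLA-BS 0–10 μg/ml (TLR5), R848 0–6 μg/ml (TLR7, TLR8). Supernatant heated 30 min at 65°C, then CSPD substrate added; luminescence read after 20 min.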
Chain of human TLR5 (O60602 21-858): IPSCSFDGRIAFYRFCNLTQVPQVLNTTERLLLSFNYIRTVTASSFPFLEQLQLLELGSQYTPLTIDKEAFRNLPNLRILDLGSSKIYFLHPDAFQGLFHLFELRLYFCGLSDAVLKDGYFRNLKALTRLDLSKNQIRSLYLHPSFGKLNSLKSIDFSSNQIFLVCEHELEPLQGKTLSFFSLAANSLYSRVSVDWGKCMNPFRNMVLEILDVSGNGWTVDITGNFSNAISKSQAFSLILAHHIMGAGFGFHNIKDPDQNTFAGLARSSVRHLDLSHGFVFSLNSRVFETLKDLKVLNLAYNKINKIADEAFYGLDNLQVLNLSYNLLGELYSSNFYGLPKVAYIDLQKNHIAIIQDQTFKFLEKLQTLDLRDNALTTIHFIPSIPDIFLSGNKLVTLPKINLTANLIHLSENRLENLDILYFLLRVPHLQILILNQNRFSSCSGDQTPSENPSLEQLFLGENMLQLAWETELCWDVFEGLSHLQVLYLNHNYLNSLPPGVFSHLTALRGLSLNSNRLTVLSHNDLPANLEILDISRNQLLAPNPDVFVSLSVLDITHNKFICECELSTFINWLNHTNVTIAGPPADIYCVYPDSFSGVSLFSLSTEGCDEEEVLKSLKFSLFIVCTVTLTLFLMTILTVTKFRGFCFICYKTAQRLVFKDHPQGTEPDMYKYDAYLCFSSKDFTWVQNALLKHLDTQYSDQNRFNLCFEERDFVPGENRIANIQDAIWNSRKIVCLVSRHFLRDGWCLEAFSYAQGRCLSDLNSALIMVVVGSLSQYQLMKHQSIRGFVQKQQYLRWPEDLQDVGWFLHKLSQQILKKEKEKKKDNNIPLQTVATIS

Another data set concerns the target human TLR2 (Homo sapiens, UniProt O60603+Q15399). In words: SEAP reporter gene detection assay in HEK-Blue hTLR2 cells. The format is cell-based. In short, it runs like this:
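HEK-Blue hTLR2 cells (SEAP reporter), 4 × 10^4/well, grown 24 h. Then 24 h in Opti-MEM/0.5% FBS with compounds at 0–50 μM or 0–100 μM. Pam3CSK4 (0–66 nM) used as reference agonist. Supernatant heat-treated 30 min at 65°C, cooled, mixed with SEAP buffer and CSPD substrate; luminescence read after 20 min.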

A further data set concerns the target hTLR1 and hTLR2 (Homo sapiens, UniProt O60603+Q15399). Put plainly: SEC-LS assay of TLR1/2 heterodimer formation. The conditions noted are these: CU-T12-9 0 to 40 μM or Pam3CSK4 260 nM (400 ng/ml). The format is biochemical. In short, it runs like this:
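Human TLR2 in PBS pH 7.4 preincubated 2 h at RT with test compound or Pam3CSK4. Equimolar hTLR1 then added (final about 10 μM each) for 2 h at 37°C. Both proteins were baculovirus/insect-cell products. Samples filtered (0.1 μm) and run on size-exclusion column in PBS at 1 ml/min. Detection by in-line multi-angle light scattering, refractive index and UV.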

The subject of data set [2] is Raw 264.7 cells. In words: Quantitative RT-PCR of mRNA levels in Raw 264.7 macrophage cells. The format is cell-based, mouse. In short, it runs like this:
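RAW 264.7 cells, 1 × 10^6/well, grown 24 h, then given fresh RPMI 1640. Exposed to test compound, or 33 nM (50 ng/ml) Pam3CSK4, for 0, 2, 8 or 24 h. Cells washed in cold PBS and frozen. Total RNA extracted (RNeasy) for qRT-PCR. Fold change calculated by ΔΔCt versus DMSO-treated cells, means ± SD.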

Data set [3] concerns Raw 264.7 cells. In words: In vitro NO activation assay for Raw 264.7 cells. The format is cell-based, mouse. Particulars: Raw 264.7 cells, 24 hours. In short, it runs like this: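 RAW 264.7 cells, 80,000/well, grown 24 h. Non-adherent cells removed; medium changed to unsupplemented RPMI 1640. Treated 24 h with test compound, or 66 nM (100 ng/ml) Pam3CSK4 as control. Supernatant reacted 15 min in the dark with 2,3-diaminonaphthalene in HCl, quenched with NaOH. Fluorescence read at ex 365/em 450 nm; nitrite calculated from a standard curve.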

Data set [4] relates to HEK-Blue hTLR2 cells. In words: MTT cell viability assay in HEK-Blue hTLR2 cells. Particulars: up to 100 μM, 24 h. Format: cell-based, human. In short, it runs like this:
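HEK-Blue hTLR2 cells, 40,000/well in DMEM/10% FBS, grown 24 h at 37°C, 5% CO2. Medium then replaced by Opti-MEM (0.5% FBS, non-essential amino acids) with compounds at 0–100 μM for 24 h. MTT added for 4 h; formazan dissolved in DMSO; A560 read. Cytotoxicity % = 1 − (sample − blank)/(control − blank), ×100.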
(Tetrazolium assays rely on reduction of a dye to a coloured formazan, in cell work by metabolically active cells.)

Data set [5] has as its system primary rat macrophage cells. In words: Primary peritoneal macrophage NO activation assay. The format is cell-based. Particulars: 24 hours. In short, it runs like this:
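Peritoneal cells from Sprague-Dawley rats collected by HBSS lavage, then red cells lysed. Seeded at 40,000/well in Iscove's medium with 10% FBS; adhered 2 h; non-adherent cells washed off; cultured overnight. Serum-free Iscove's then given with test compound, or 66 nM Pam3CSK4, for 24 h. Supernatant nitrite measured by diaminonaphthalene fluorescence.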

Chain of human TLR2 (O60603 21-784): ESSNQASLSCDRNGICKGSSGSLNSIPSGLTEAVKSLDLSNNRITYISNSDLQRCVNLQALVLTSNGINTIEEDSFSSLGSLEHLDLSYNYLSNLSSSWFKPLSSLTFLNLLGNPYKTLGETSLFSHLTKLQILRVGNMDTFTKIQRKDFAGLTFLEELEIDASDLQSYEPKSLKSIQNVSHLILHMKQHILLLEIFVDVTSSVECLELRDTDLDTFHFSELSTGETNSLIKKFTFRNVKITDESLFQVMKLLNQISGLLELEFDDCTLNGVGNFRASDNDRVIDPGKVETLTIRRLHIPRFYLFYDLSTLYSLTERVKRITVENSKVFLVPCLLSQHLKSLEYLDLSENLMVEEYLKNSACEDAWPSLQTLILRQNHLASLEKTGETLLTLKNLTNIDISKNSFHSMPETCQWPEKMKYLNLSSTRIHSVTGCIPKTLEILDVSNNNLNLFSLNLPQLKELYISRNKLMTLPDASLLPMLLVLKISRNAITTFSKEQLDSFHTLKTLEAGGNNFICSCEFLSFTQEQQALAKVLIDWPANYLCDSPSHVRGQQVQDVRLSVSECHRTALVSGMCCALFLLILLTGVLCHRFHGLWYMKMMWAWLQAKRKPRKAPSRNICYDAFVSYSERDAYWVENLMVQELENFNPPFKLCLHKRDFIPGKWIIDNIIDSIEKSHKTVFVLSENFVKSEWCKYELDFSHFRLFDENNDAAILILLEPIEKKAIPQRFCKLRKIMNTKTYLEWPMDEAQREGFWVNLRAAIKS
Chain of human TLR2 (Q15399 25-786): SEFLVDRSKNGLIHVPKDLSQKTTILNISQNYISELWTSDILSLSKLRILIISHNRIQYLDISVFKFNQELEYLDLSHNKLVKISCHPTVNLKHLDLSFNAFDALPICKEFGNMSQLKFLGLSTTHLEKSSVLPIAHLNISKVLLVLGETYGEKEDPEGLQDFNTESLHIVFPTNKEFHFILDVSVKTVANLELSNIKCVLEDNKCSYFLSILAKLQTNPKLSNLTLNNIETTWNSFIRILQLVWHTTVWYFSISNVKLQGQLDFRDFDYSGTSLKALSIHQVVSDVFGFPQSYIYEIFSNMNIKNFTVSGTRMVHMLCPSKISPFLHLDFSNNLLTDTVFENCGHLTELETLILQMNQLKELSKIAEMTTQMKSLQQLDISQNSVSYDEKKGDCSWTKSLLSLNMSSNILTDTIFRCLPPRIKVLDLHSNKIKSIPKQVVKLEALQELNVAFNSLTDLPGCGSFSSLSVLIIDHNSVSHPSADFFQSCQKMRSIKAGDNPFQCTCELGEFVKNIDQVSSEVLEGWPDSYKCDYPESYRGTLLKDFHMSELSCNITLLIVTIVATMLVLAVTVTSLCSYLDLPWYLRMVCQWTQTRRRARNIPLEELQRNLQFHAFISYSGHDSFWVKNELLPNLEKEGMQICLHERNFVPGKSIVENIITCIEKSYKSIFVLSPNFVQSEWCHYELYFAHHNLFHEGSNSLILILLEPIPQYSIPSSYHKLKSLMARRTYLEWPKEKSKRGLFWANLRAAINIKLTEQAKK
Chain of hTLR1 and hTLR2 (O60603 21-588 limits assumed, one chain of several): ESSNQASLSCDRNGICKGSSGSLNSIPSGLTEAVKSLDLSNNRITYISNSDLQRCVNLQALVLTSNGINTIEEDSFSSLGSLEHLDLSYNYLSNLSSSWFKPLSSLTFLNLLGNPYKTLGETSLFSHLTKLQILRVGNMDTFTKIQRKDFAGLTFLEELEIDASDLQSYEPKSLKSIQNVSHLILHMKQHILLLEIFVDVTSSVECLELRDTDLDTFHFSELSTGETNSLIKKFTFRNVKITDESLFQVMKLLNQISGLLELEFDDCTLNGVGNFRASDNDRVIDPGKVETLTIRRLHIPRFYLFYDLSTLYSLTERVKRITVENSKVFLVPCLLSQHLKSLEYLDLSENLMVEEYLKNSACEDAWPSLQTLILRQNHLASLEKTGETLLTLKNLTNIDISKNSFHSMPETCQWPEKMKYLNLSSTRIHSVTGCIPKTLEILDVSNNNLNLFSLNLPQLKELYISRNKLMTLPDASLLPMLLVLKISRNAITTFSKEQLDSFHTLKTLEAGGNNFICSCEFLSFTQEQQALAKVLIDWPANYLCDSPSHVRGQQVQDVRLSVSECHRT

On to `CNc1ccc([N+](=O)[O-])cc1-n1cnc(-c2ccc(C(F)(F)F)cc2)c1` [CU-T12-9, N-methyl-4-nitro-2-(4-(4-(trifluoromethyl)phenyl)-1H-imidazol-1-yl)aniline], for which the “activation of QUANTI-Blue SEAP signaling” value in the data set on HEK-Blue hTLR2 cells [1] is on record as “strongly activates”. Moreover, the NF-κB activation entry was “comparable activation to 66 nM (100 ng/ml) Pam3CSK4” in the data set on NF-κB (5 μM, 24 hours) and “excellent NF-κB activation” in the data set with NF-κB (20 μM (GA even up to 100 μM)). On TLR1, binding was characterised by a dissociation constant (Kd) of 0.229 ± 0.066 µM. Further, at human TLR5, the “activation of SEAP signaling, TLR5” value is “not in other TLR-overexpressing cells”. At human TLR2, this compound returned a half-maximal effective concentration (EC50) of 0.0529 ± 0.0062 µM. Further, on human TLR2 (0 to 20 μM, 24 hours), the “activation of SEAP signaling, hTLR2” value is “strongly activate”. Further, the “increase in potency relative to GA (factor)” value on human TLR2 (replacement of –NO2 at R3) turned out to be 50. Moreover, the TLR1/2 heterodimer formation result at hTLR1 and hTLR2 is “Heterodimer formation was detected”. In the data set on Raw 264.7 cells [2] (1 μM CU-T12-9, 24 hours), the “TLR1 mRNA” value is recorded as “potently increased”. The “time of highest TLR2 mRNA expression” value in the data set with Raw 264.7 cells [2] (1 μM CU-T12-9 or 33 nM (50 ng/ml) Pam3CSK4, measured at 2, 8, 24 hours) was determined as 2 h. The “IL-10 mRNA” value in the data set with Raw 264.7 cells [2] (2 hours, decreased over time) is listed as “up-regulated”. Further, the “TNF mRNA expression” value in the data set on Raw 264.7 cells [2] (over time, maximal expression after 8 hours) is reported as “increased”. In the data set with Raw 264.7 cells [2] (over time, peaked at 24 hours), the “iNOS mRNA expression” value was “increased”. For the same compound, the NO production result (in the data set with Raw 264.7 cells [3]; in [5]) was “efficiently triggered NO production” each time. The cytotoxicity result in the data set on HEK-Blue hTLR2 cells [4] is “negligible cytotoxicity”.
